Measured values from ChEMBL document CHEMBL2429751, “Diterpenoids and sesquiterpenoids from the roots of Illicium majus” (J Nat Prod, 2013).
Active and inactive are the calls of the source. The calls are words filed in the database; no cut-off is given here.

Legend:
Coxsackievirus B3 [1] = experiment: Antiviral activity against Coxsackievirus B3 infected in African green monkey Vero cells assessed as protection against virus-induced cytopathic effect after 48 hrs by Reed-Muench analysis; assay type: functional, organism-based; set-up: unit not given here
Procedure, shortened: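 Confluent Vero monolayers were infected with 100 TCID50 Cox B3 and allowed 1 h adsorption at 37 °C. Cells were PBS-washed, then kept at 37 °C in maintenance medium with 2% FBS, with or without graded compound concentrations. CPE was scored once virus controls reached 4+, and IC50 was derived by Reed–Muench analysis.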

Vero = experiment: Cytotoxicity against African green monkey Vero cells after 48 hrs by Reed-Muench analysis; assay type: cell-based; set-up: unit not given here; conditions: chlorocebus sabaeus
Procedure, shortened: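 Vero cells were seeded and, after 24 h, exposed to graded compound concentrations for 48 h at 37 °C under 5% CO2. Cell damage was scored microscopically as CPE, and TC50 was calculated by Reed–Muench analysis.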

Coxsackievirus B3 [2] = experiment: Selectivity index, ratio of TC50 for African green monkey Vero cells to IC50 for Coxsackievirus B3; assay type: toxicity, cell-based; conditions: read-out: Selectivity Index
Procedure, shortened: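 SI is TC50/IC50. TC50 comes from 48 h Vero CPE cytotoxicity and IC50 from Cox B3 (100 TCID50) CPE inhibition in Vero cells, both by Reed–Muench analysis.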

Compound	IC50 (Coxsackievirus B3 [1])	TC50 (Vero)	selectivity ratio (Coxsackievirus B3 [2])	Activity (Coxsackievirus B3 [1])
C[C@@H](CO)c1ccc2c(c1)CC[C@H]1[C@@](C)(C(=O)O)CCC[C@]21C	12.8	66.7	5.2	–
CC(C)(O)c1ccc2c(c1)C(=O)C[C@H]1[C@@](C)(CO)CCC[C@]21C	–	–	–	inactive
CC(C)(O)c1ccc2c(c1)C(=O)C[C@H]1[C@@](C)(C(=O)O)CCC[C@]21C	–	–	3.9	–
C[C@@H]1CC[C@@]23O[C@@]4(O)C[C@@]12[C@@H](O)C(=O)OC[C@@]3(CO)[C@@]4(C)O	66.7	200	3	–
CC1=C(C(=O)O[C@@]23OC[C@]4(C)[C@@]5(O)CC[C@@H](C)[C@@]5(CC(=O)[C@]24C)[C@H]3O)CCC1=O	66.7	200	3	–
C[C@@H]1CC[C@@]23O[C@@]4(O)C[C@@]12[C@@H](O)C(=O)OC[C@@]3(CO[C@@H]1O[C@H](CO)[C@@H](O)[C@H](O)[C@H]1O)[C@@]4(C)O	–	–	–	inactive
C[C@@]12COC(=O)[C@]1(C)[C@@H](OC(=O)c1ccccc1)[C@]13CC(=O)O[C@@]1(C)CC[C@]23O	–	–	–	inactive
C[C@](O)(CO)c1ccc2c(c1)CC[C@H]1[C@@](C)(C(=O)O)CCC[C@]21C	22.2	138.7	6.2	–
C[C@]1(CO)CCC[C@]2(C)c3ccc([C@](C)(O)CO)cc3CC[C@@H]12	–	–	–	inactive
CC(C)c1ccc2c(c1)CC[C@H]1[C@@](C)(C(=O)O)CCC[C@]21C	–	–	6.7	–
C[C@@]12COC(=O)[C@]1(C)[C@@H](O)[C@@]13CC(=O)O[C@@]21CC=C3CO[C@@H]1O[C@H](CO)[C@@H](O)[C@H](O)[C@H]1O	51.7	200	3.9	–
C[C@H](CO)c1ccc2c(c1)CC[C@H]1[C@@](C)(C(=O)O)CCC[C@]21C	17.4	138.7	8	–
C[C@]1(CO)CCC[C@]2(C)c3ccc([C@@](C)(O)CO)cc3CC[C@@H]12	–	–	–	inactive
